From ChEMBL document CHEMBL1629436, “Synthesis and biological evaluation of new camptothecin derivatives obtained by modification of position 20” (Bioorg Med Chem, 2010)
Active and inactive are the calls of the source. The calls are words filed in the database; no cut-off is given here.

Columns and labels:
yA7 [1] = assay: Induction apoptosis in mouse yA7 cells assessed as relative caspase activity at 10 uM/L after 2 hrs by rhodamine 110 fluorescence assay; format: functional, cell-based
Outline: (§1)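 Cells were pretreated with compound (10 µmol/L) for 2 h. The cell-permeable caspase substrate (Asp)2-rhodamine 110 (10 µmol/L) was then added for 2 h more. Caspase cleavage releases fluorescent rhodamine 110, and the read-out was mean fluorescence.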

Nucleic Acid = assay: Binding affinity to salmon testes DNA by linear flow dichroism analysis; format: nucleic-acid assay; settings: Salmonidae
Outline: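 Salmon testes DNA (1.9 × 10^-3 M) in ETN buffer (10 mM Tris, 10 mM NaCl, 1 mM EDTA, pH 7). Linear dichroism spectra were recorded at 25 °C over a range of [drug]/[DNA] ratios on a spectropolarimeter converted for LD.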

B3 [2] = assay: Induction apoptosis in mouse B3 cells assessed as relative caspase activity at 10 uM/L after 2 hrs by rhodamine 110 fluorescence assay; format: functional, cell-based; outline: as §1
yA7 [3] = assay: Induction apoptosis in mouse yA7 cells assessed as ROS production at 10 uM/L using DCFH-DA by flow cytometry relative to control; format: functional, cell-based
Outline: (§2)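 Transgenic mouse cells exposed to compound at 10 µmol/L. ROS generation was measured by flow cytometry using the probe DCFH-DA.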

Mus musculus [4] = organism: Mus musculus; assay: Induction apoptosis in mouse betaD10 cells assessed as ROS production at 10 uM/L using DCFH-DA by flow cytometry relative to control; format: functional, cell-based; outline: as §2
B3 [5] = assay: Induction apoptosis in mouse B3 cells assessed as ROS production at 10 uM/L using DCFH-DA by flow cytometry relative to control; format: functional, cell-based; outline: as §2
[6] = target: DNA topoisomerase 2-alpha (Homo sapiens) (UniProt P11388); assay: Inhibition of human recombinant topoisomerase 2alpha-mediated relaxation of supercoiled pBR322 at up to 100 uM after 60 mins using ethidium bromide staining by agarose gel electrophoresis
DNA topoisomerase 2-alpha (Homo sapiens), sequence (P11388 whole entry): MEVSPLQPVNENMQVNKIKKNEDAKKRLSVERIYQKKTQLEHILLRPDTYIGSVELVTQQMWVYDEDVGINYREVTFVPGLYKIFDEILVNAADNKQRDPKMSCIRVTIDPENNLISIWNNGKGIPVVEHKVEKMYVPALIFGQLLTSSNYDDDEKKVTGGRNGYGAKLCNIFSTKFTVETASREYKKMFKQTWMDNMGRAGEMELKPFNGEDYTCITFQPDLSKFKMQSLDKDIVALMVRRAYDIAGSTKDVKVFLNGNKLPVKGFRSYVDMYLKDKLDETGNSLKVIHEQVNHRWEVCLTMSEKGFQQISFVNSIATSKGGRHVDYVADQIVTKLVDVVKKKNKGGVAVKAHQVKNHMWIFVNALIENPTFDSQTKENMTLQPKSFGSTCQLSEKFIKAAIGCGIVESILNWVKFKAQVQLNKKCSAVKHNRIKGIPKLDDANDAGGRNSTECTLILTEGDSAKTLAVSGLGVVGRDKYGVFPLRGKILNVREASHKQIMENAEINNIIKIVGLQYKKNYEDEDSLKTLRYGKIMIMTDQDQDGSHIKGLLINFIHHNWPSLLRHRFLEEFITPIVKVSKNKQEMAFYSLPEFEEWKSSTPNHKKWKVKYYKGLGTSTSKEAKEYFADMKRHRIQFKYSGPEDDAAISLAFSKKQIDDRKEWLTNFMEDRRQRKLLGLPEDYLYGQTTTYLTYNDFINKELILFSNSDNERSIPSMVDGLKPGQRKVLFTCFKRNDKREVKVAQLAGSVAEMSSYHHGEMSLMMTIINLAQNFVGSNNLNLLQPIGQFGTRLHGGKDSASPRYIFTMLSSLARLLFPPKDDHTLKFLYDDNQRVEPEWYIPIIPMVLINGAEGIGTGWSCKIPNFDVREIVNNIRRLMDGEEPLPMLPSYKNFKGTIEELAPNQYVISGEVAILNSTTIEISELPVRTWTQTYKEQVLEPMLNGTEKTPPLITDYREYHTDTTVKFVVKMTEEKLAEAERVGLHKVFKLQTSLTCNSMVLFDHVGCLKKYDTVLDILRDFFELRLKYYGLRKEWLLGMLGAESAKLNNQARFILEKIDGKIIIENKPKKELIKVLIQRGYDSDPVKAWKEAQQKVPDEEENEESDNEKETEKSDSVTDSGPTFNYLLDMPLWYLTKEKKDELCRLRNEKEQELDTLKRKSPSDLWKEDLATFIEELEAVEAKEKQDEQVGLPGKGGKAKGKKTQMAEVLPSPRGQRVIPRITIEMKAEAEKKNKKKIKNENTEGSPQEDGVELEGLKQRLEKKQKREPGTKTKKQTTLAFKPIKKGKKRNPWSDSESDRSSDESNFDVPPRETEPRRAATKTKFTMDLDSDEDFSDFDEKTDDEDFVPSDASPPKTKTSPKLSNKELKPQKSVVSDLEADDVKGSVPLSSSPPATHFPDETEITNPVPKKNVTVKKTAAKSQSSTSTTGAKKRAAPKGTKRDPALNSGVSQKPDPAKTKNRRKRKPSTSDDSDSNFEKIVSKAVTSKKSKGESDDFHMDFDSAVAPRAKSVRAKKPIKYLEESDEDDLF
Outline: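 Supercoiled pBR322 (0.25 µg) with 1 U human recombinant topoisomerase IIα and test compound, 60 min at 37 °C in 20 µl reaction buffer. Stopped with SDS/bromophenol blue/glycerol plus 50 µg/mL proteinase K, 30 min at 37 °C. Separated on 1% agarose at room temperature, ethidium bromide stained (1 µg/mL, TAE), UV-visualized.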

Mus musculus [7] = organism: Mus musculus; assay: Induction apoptosis in mouse betaD10 cells assessed as relative caspase activity at 10 uM/L after 2 hrs by rhodamine 110 fluorescence assay; format: functional, cell-based; outline: as §1
Mus musculus [8] = organism: Mus musculus; assay: Induction apoptosis in mouse betaD5 cells assessed as relative caspase activity at 10 uM/L after 2 hrs by rhodamine 110 fluorescence assay; format: functional, cell-based; outline: as §1
Mus musculus [9] = organism: Mus musculus; assay: Induction apoptosis in mouse betaD5 cells assessed as ROS production at 10 uM/L using DCFH-DA by flow cytometry relative to control; format: functional, cell-based; outline: as §2
A2B1 [10] = assay: Cytotoxicity against mouse A2B1 cells after 24 to 96 hrs by MTS assay; format: functional, cell-based
Outline: (§3)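 Mouse transgenic lines plated at 10^3 cells/well and left 24 h to attach. Drugs diluted in medium were added for 24 or 96 h. CellTiter 96 AQueous One (MTS) reagent was then added for 1 h at 37 °C, with absorbance read at 490 nm. Each condition was run in quintuplicate, and cytotoxicity was expressed as percent of controls.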

A-431 = assay: Cytotoxicity against human A431 cells after 72 hrs by trypan blue assay; format: functional, cell-based; settings: A-431, 72 h
Outline: (§4)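 A-431, HeLa and HL-60 cells at 4×10^4 per well, incubated 24 h. HeLa and A-431 then received fresh medium. Graded compound concentrations were added for a further 72 h at 37 °C, 5% CO2. Viability was counted by Trypan blue exclusion. IC50 is the concentration giving 50% reduction in cell number versus control: ≥3 independent experiments, triplicate samples, mean ± SD.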

yB8 [11] = assay: Cytotoxicity against mouse yB8 cells after 24 to 96 hrs by MTS assay; format: functional, cell-based; outline: as §3
yA7 [12] = assay: Cytotoxicity against mouse yA7 cells after 24 to 96 hrs by MTS assay; format: functional, cell-based; outline: as §3
yA3 [13] = assay: Cytotoxicity against mouse yA3 cells after 24 to 96 hrs by MTS assay; format: functional, cell-based; outline: as §3
Bos taurus = organism: Bos taurus; assay: Inhibition of calf thymus topoisomerase 1-mediated relaxation of supercoiled pBR322 at 100 uM after 60 mins using ethidium bromide staining by agarose gel electrophoresis
Outline: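 Supercoiled pBR322 (0.25 µg) with 2 U calf thymus topoisomerase I and test compound, 60 min at 37 °C in 20 µl reaction buffer. Stopped with SDS/bromophenol blue/glycerol plus 50 µg/mL proteinase K, 30 min at 37 °C. Run on 1% agarose at room temperature, stained with ethidium bromide 1 µg/mL in TAE, imaged under UV.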

yD1 [14] = assay: Induction apoptosis in mouse yD1 cells assessed as relative caspase activity at 10 uM/L after 2 hrs by rhodamine 110 fluorescence assay; format: functional, cell-based; outline: as §1
HeLa = assay: Cytotoxicity against human HeLa cells after 72 hrs by trypan blue assay; format: functional, cell-based; outline: as §4
yB8 [15] = assay: Induction apoptosis in mouse yB8 cells assessed as relative caspase activity at 10 uM/L after 2 hrs by rhodamine 110 fluorescence assay; format: functional, cell-based; outline: as §1
yD12 [16] = assay: Induction apoptosis in mouse yD12 cells assessed as relative caspase activity at 10 uM/L after 2 hrs by rhodamine 110 fluorescence assay; format: functional, cell-based; outline: as §1
yD12 [17] = assay: Induction apoptosis in mouse yD12 cells assessed as ROS production at 10 uM/L using DCFH-DA by flow cytometry relative to control; format: functional, cell-based; outline: as §2
yD12 [18] = assay: Cytotoxicity against mouse yD12 cells after 24 to 96 hrs by MTS assay; format: functional, cell-based; outline: as §3
A2C12 [19] = assay: Cytotoxicity against mouse A2C12 cells after 24 to 96 hrs by MTS assay; format: functional, cell-based; outline: as §3
Craf/Cmyc [20] = assay: Induction apoptosis in mouse Craf/Cmyc cells assessed as ROS production at 10 uM/L using DCFH-DA by flow cytometry relative to control; format: functional, cell-based; outline: as §2
HL-60 = assay: Cytotoxicity against human HL60 cells after 72 hrs by trypan blue assay; format: functional, cell-based; settings: HL-60, 72 h; outline: as §4
yA3 [21] = assay: Induction apoptosis in mouse yA3 cells assessed as relative caspase activity at 10 uM/L after 2 hrs by rhodamine 110 fluorescence assay; format: functional, cell-based; outline: as §1
Craf/Cmyc [22] = assay: Induction apoptosis in mouse Craf/Cmyc cells assessed as relative caspase activity at 10 uM/L after 2 hrs by rhodamine 110 fluorescence assay; format: functional; outline: as §1
yA3 [23] = assay: Induction apoptosis in mouse yA3 cells assessed as ROS production at 10 uM/L using DCFH-DA by flow cytometry relative to control; format: functional, cell-based; outline: as §2
B3 [24] = assay: Cytotoxicity against mouse B3 cells after 24 to 96 hrs by MTS assay; format: functional, cell-based; outline: as §3
yD1 [25] = assay: Induction apoptosis in mouse yD1 cells assessed as ROS production at 10 uM/L using DCFH-DA by flow cytometry relative to control; format: functional, cell-based; outline: as §2
A2C12 [26] = assay: Induction apoptosis in mouse A2C12 cells assessed as ROS production at 10 uM/L using DCFH-DA by flow cytometry relative to control; format: functional, cell-based; outline: as §2
yB8 [27] = assay: Induction apoptosis in mouse yB8 cells assessed as ROS production at 10 uM/L using DCFH-DA by flow cytometry relative to control; format: functional, cell-based; outline: as §2
Mus musculus [28] = organism: Mus musculus; assay: Cytotoxicity against mouse betaD5 cells after 24 to 96 hrs by MTS assay; format: functional, cell-based; outline: as §3
A2B1 [29] = assay: Induction apoptosis in mouse A2B1 cells assessed as relative caspase activity at 10 uM/L after 2 hrs by rhodamine 110 fluorescence assay; format: functional, cell-based; outline: as §1
Craf/Cmyc [30] = assay: Cytotoxicity against mouse Craf/Cmyc cells after 24 to 96 hrs by MTS assay; format: functional, cell-based; outline: as §3
A2B1 [31] = assay: Induction apoptosis in mouse A2B1 cells assessed as ROS production at 10 uM/L using DCFH-DA by flow cytometry relative to control; format: functional, cell-based; outline: as §2
Mus musculus [32] = organism: Mus musculus; assay: Cytotoxicity against mouse betaD10 cells after 24 to 96 hrs by MTS assay; format: functional, cell-based; outline: as §3
A2C12 [33] = assay: Induction apoptosis in mouse A2C12 cells assessed as relative caspase activity at 10 uM/L after 2 hrs by rhodamine 110 fluorescence assay; format: functional, cell-based; outline: as §1
HUVEC = assay: Antiangiogenic activity in HUVEC cocultured with human PaSMC assessed as inhibition of capillary-like network formation up to 200 nM after 72 hrs; format: functional, cell-based
Outline: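 Primary HUVEC (passage 5, retrovirally labelled with RFP) and pulmonary artery vSMC (passage 5) co-seeded at 5×10^4 PaSMC plus 10×10^3 HUVEC per well in EGM-2, briefly spun at 200 g, attached 3 h. Compounds were then added at final 2–200 nM, two replicates per concentration. Networks formed over 72 h at 37 °C, 5% CO2, followed by automated imaging and image analysis of tube formation.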

For `CC[C@@]1(OC(=O)NCCN2C(=O)CCCCCCCCC2=O)C(=O)OCc2c1cc1n(c2=O)Cc2cc3ccccc3nc2-1`, the Activity (yA7 [1]) was “inactive”, the Activity (Nucleic Acid) was “inactive” and the Activity (B3 [2]) was “inactive”. The Activity (yA7 [3]) was “inactive”, the Activity (Mus musculus [4]) was “inactive” and the Activity (B3 [5]) was “inactive”. For the same compound, the Activity [6] was “inactive”, the Activity (Mus musculus [7]) was “inactive” and the Activity (Mus musculus [8]) was “inactive”. The Activity (Mus musculus [9]) was “inactive”, the Activity (A2B1 [10]) was “Active” and the IC50 (A-431) was 1.88 µM. The Activity (yB8 [11]) was “Active”, the Activity (yA7 [12]) was “Active” and the Activity (yA3 [13]) was “Active”. The Activity (Bos taurus) was “inactive”, the Activity (yD1 [14]) was “inactive” and the IC50 (HeLa) was 8.3 µM. The Activity (yB8 [15]) was “inactive”, the Activity (yD12 [16]) was “inactive” and the Activity (yD12 [17]) was “inactive”. The Activity (yD12 [18]) was “Active”, the Activity (A2C12 [19]) was “Active” and the Activity (Craf/Cmyc [20]) was “inactive”. For the same compound, the IC50 (HL-60) was 12.2 µM, the Activity (yA3 [21]) was “inactive” and the Activity (Craf/Cmyc [22]) was “inactive”. For the same compound, the Activity (yA3 [23]) was “inactive”, the Activity (B3 [24]) was “Active” and the Activity (yD1 [25]) was “inactive”. For the same compound, the Activity (A2C12 [26]) was “inactive”, the Activity (yB8 [27]) was “inactive” and the Activity (Mus musculus [28]) was “Active”. For the same compound, the Activity (A2B1 [29]) was “inactive”, the Activity (Craf/Cmyc [30]) was “Active” and the Activity (A2B1 [31]) was “inactive”. For the same compound, the Activity (Mus musculus [32]) was “Active” and the Activity (A2C12 [33]) was “inactive”.
With `CC[C@@]1(OC(=O)NCCN2C(=O)CCCSSCCCC2=O)C(=O)OCc2c1cc1n(c2=O)Cc2cc3ccccc3nc2-1` the Activity (Nucleic Acid) was “inactive”, the Activity [6] was “inactive” and the Activity (A2B1 [10]) was “Active”. The IC50 (A-431) was 1.21 µM, the Activity (yB8 [11]) was “Active” and the Activity (yA7 [12]) was “Active”. For the same compound, the Activity (yA3 [13]) was “Active”, the Activity (Bos taurus) was “inactive” and the IC50 (HeLa) was 0.57 µM. The Activity (yD12 [18]) was “Active”, the Activity (A2C12 [19]) was “Active” and the IC50 (HL-60) was 1.55 µM. The Activity (HUVEC) was “inactive”, the Activity (B3 [24]) was “Active” and the Activity (Mus musculus [28]) was “Active”. For the same compound, the Activity (Craf/Cmyc [30]) was “Active” and the Activity (Mus musculus [32]) was “Active”.
